From ChEMBL document CHEMBL1143839, “Antiplasmodial activity of lauryl-lysine oligomers” (Antimicrob Agents Chemother, 2007) come the findings set out here.

Each structure is given as a SMILES string.

The nature of data set [1]: Ratio of IC50 for dog MDCK cells to IC50 for Plasmodium falciparum W2. The format is functional.
Data set [2] in a line: Toxicity against human erythrocytes assessed as hemolysis at 100 uM after 1 hr. It is filed as cell-based, Erythrocyte. Particulars: read-out: Activity. In a few lines:
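Heparinized fresh human blood washed three times in PBS (200 × g, 2 min), mixed with compound in PBS to 4% hematocrit. Incubated 1 h at 37°C with stirring, then centrifuged. Supernatant absorbance read at 460 nm. PBS alone gave baseline and 0.4% Triton X-100 gave 100% lysis. At least two independent experiments.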

Data set [3] can be described thus: Ratio of LC50 for erythrocytes to IC50 for Plasmodium falciparum W2. The format is functional.
The next data set deals with MDCK. The experiment in a line: Cytotoxicity against dog MDCK cells after 3.5 hrs by Alamar blue assay. The format is cell-based. Particulars: Canis lupus familiaris. The method, boiled down:
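Cells grown to confluence (~3 days) with different compound concentrations in parallel cultures. Viability then read by Alamar blue fluorescence 3.5 h after dye addition. Cycloheximide 10 µM added at start as positive control. IC50 taken as concentration reducing viability by 50%. At least two independent experiments in duplicate.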

Another data set deals with Plasmodium falciparum. The experiment in a line: Antiplasmodial activity against Plasmodium falciparum W2 as reduced [3H]hypoxanthine uptake after 18 hrs.

For orientation: IC50 means the concentration that inhibits the measured activity by half. A lower IC50 goes with inhibition by little substance. For the molecule `NCCCCC(N)C(=O)NCCCCCCCCCCCC(=O)NC(CCCCN)C(=O)O` (stereo not given), the “Ratio IC50” value in data set [1] is more than 12. Moreover, the hemolysis at 1 h, 100 µM in data set [2] is less than 0.1%. In data set [3], the “Ratio LC50/IC50” value was more than 700. Moreover, the IC50 in the data set with MDCK was more than 800 µM; in the data set on Plasmodium falciparum, 68.2 µM.

In the case of `CCCCCCCCCCCC(=O)NC(CCCCN)C(=O)NCCCCCCCCCCCC(=O)NC(CCCCN)C(=O)O` (stereo not given), the “Ratio IC50” value in data set [1] was more than 28. For the same molecule, the hemolysis at 1 h, 100 µM in data set [2] was 4.9%. In addition, the “Ratio LC50/IC50” value in data set [3] is on record as 288. The IC50 was more than 100 µM in the data set on MDCK and 3.54 µM in the data set with Plasmodium falciparum.

For `NCCCCCCCCCCCC(=O)NC(CCCCN)C(=O)NCCCCCCCCCCCC(=O)NC(CCCCN)C(=O)O` (stereo not given), the “Ratio IC50” value in data set [1] is listed as more than 32. Further, in data set [2], the hemolysis at 1 h, 100 µM came to 0.14%. For the same molecule, in data set [3], the “Ratio LC50/IC50” value is given as 7714. Further, the IC50 was more than 150 µM with MDCK and 4.63 µM in the data set on Plasmodium falciparum.

Turning to `CCCCCCCCCCCC(=O)NC(CCCCN)C(=O)NCCCCCCCCCCCC(=O)NC(CCCCN)C(=O)NCCCCCCCCCCCC(=O)NC(CCCCN)C(=O)O` (stereo not given), the “Ratio IC50” value in data set [1] is reported as 88. Moreover, in data set [2], the hemolysis at 1 h, 100 µM was 13.3%. The “Ratio LC50/IC50” value in data set [3] is reported as 442. Also, the IC50 in the data set with MDCK was 75 µM; with Plasmodium falciparum, 0.85 µM.

For the molecule `NCCCCC(N)C(=O)NCCCCCCCCCCCC(=O)NC(CCCCN)C(=O)NCCCCCCCCCCCC(=O)NC(CCCCN)C(=O)O` (stereo not given), the “Ratio IC50” value in data set [1] is more than 51. The hemolysis at 1 h, 100 µM in data set [2] was less than 0.1%. For the same molecule, the “Ratio LC50/IC50” value in data set [3] is recorded as more than 6300. In addition, the IC50 in the data set with MDCK was more than 400 µM; with Plasmodium falciparum it was 7.85 µM.

Turning to `NCCCCCCCCCCCC(=O)NC(CCCCN)C(=O)NCCCCCCCCCCCC(=O)NC(CCCCN)C(=O)NCCCCCCCCCCCC(=O)NC(CCCCN)C(=O)O` (stereo not given), the “Ratio IC50” value in data set [1] turned out to be 650. Further, the hemolysis at 1 h, 100 µM in data set [2] is 3.4%. Besides, the “Ratio LC50/IC50” value in data set [3] was determined as 10734. The IC50 in the data set on MDCK is 91 µM; with Plasmodium falciparum it was 0.14 µM.

In the case of `NCCCCC(N)C(=O)NCCCCCCCCCCCC(=O)NC(CCCCN)C(=O)NCCCCCCCCCCCC(=O)NC(CCCCN)C(=O)NCCCCCCCCCCCC(=O)NC(CCCCN)C(=O)O` (stereo not given), the “Ratio IC50” value in data set [1] is listed as more than 157. For the same molecule, the hemolysis at 1 h, 100 µM in data set [2] amounted to 2.3%. For the same molecule, the “Ratio LC50/IC50” value in data set [3] is listed as 1263. In addition, the IC50 in the data set with MDCK is more than 270 µM; in the data set on Plasmodium falciparum, 1.72 µM.

Turning to `CCCCCCCCCCCC(=O)NC(CCCCN)C(=O)NCCCCCCCCCCCC(=O)NC(CCCCN)C(=O)NCCCCCCCCCCCC(=O)NC(CCCCN)C(=O)NCCCCCCCCCCCC(=O)NC(CCCCN)C(=O)O` (stereo not given), the “Ratio IC50” value in data set [1] is reported as 1052. For the same molecule, the hemolysis at 1 h, 100 µM in data set [2] is 26.1%. In addition, the “Ratio LC50/IC50” value in data set [3] was 2317. Besides, the IC50 with MDCK was determined as 37 µM; in the data set with Plasmodium falciparum, 0.08 µM.

Take `NCCCCCCCCCCCC(=O)NC(CCCCN)C(=O)NCCCCCCCCCCCC(=O)NC(CCCCN)C(=O)NCCCCCCCCCCCC(=O)NC(CCCCN)C(=O)NCCCCCCCCCCCC(=O)NC(CCCCN)C(=O)O` (stereo not given): in data set [1], the “Ratio IC50” value is more than 47. Besides, the hemolysis at 1 h, 100 µM in data set [2] stood at 24.6%. Moreover, the “Ratio LC50/IC50” value in data set [3] stood at 126. The IC50 in the data set on MDCK was more than 75 µM; in the data set with Plasmodium falciparum, 1.59 µM.
